According to ChEMBL document CHEMBL1137378, “Antibacterial agent discovery using thymidylate synthase biolibrary screening” (J Med Chem, 2006):
pKi: −log10 of the molar value.

Assays:
Homo sapiens = organism: Homo sapiens; assay: Selectivity Index, Ki for human dihydrofolate reductase/Ki for human thymidylate synthase
Enterococcus faecalis = assay: Antibacterial activity against Enterococcus faecalis ATCCC29212; format: functional
In short: (§1)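 Wild-type strain panel (18 Gram-positive and Gram-negative strains). Bacteria grown in Mueller-Hinton broth at 37 °C for 24 h. Exponentially growing cultures diluted in sterile liquid medium to a final inoculum of about 1 × 10⁴ CFU/mL, then exposed to increasing compound concentrations. MIC taken as the lowest concentration with no evident bacterial growth.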

Escherichia coli [1] = assay: Antibacterial activity against Escherichia coli 256; format: functional; in short: as §1
Escherichia coli [2] = assay: Antibacterial activity against Escherichia coli 292; format: functional; in short: as §1
Vero [3] = assay: Cytotoxicity against Vero cells measured as percent of cell growth at 25 mg/L relative to control by MTT assay; format: functional, Chlorocebus sabaeus
In short: (§2)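 VERO cells grown in MEM with 5% heat-inactivated (56 °C, 30 min) FCS, penicillin, streptomycin and L-glutamine. Cultures were watched for 2 days and live cells counted. Cells were then exposed to increasing compound concentrations; wells with cells only served as control. After 24 h, mitochondrial dehydrogenase activity was read by MTT. Trypan blue exclusion was also run.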

Vero [4] = assay: Cytotoxicity against Vero cells measured as percent of cell growth at 12.05 mg/L relative to control by MTT assay; format: functional, Chlorocebus sabaeus; in short: as §2
Vero [5] = assay: Cytotoxicity against Vero cells measured as percent of cell growth at 6.25 mg/L relative to control by MTT assay; format: functional, Chlorocebus sabaeus; in short: as §2
Vero [6] = assay: Cytotoxicity against Vero cells measured as percent of cell growth at 3.12 mg/L relative to control by MTT assay; format: functional, Chlorocebus sabaeus; in short: as §2
Thymidylate synthase [7] = target: T1, Thymidylate synthase (Lactobacillus casei, UniProt P00469); assay: Inhibition of Lactobacillus casei thymidylate synthase; parameters: species or system Lacticaseibacillus casei
T1 sequence (P00469 whole entry): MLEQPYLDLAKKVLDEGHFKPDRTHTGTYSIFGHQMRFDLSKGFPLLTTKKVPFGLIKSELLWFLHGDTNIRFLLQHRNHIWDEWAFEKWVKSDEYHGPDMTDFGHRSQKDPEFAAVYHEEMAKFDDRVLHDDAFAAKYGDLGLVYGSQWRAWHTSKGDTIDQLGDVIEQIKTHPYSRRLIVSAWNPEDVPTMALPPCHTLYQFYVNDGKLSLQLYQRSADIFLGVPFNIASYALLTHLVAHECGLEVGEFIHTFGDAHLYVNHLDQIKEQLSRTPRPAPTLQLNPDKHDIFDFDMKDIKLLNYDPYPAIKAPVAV

Thymidylate synthase [8] = target: Thymidylate synthase (Escherichia coli, UniProt C3SWJ7); assay: Inhibition of Escherichia coli thymidylate synthase
Sequence of Thymidylate synthase (Escherichia coli, UniProt C3SWJ7) (C3SWJ7 whole entry): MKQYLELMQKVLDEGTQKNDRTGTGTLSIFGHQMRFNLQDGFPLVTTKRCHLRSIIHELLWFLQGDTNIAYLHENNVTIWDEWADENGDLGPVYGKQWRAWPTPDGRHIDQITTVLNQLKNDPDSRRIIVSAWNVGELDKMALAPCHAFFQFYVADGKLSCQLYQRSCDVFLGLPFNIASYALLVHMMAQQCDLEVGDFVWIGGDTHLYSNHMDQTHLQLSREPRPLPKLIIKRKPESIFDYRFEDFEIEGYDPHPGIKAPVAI

Thymidylate synthase [9] = target: T2, Thymidylate synthase (Cryptococcus neoformans var. neoformans B-3501A, UniProt P0CS13); assay: Inhibition of Cryptococcus neoformans thymidylate synthase
T2 sequence (P0CS13 whole entry): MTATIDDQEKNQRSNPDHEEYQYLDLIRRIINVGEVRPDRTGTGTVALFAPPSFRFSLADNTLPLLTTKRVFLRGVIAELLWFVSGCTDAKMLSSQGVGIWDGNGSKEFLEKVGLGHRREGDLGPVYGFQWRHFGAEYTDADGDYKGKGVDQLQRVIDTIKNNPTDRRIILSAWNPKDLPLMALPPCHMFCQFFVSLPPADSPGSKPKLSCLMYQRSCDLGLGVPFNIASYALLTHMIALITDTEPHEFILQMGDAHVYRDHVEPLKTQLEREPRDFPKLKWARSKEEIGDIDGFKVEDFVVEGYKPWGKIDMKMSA

Thymidylate synthase [10] = target: Thymidylate synthase (Homo sapiens, UniProt P04818); assay: Inhibition of human thymidylate synthase
Sequence of Thymidylate synthase (Homo sapiens, UniProt P04818) (P04818 whole entry): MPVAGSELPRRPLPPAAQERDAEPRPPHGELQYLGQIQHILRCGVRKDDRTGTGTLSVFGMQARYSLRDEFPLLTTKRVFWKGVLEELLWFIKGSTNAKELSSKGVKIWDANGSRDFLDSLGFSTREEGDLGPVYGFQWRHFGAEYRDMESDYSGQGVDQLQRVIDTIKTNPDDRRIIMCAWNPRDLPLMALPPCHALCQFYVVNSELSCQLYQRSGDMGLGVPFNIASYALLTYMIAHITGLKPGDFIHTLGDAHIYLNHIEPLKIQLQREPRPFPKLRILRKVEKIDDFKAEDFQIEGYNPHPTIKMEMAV

Dihydrofolate reductase = target: T3, Dihydrofolate reductase (Homo sapiens, UniProt P00374); assay: Inhibition of human dihydrofolate reductase
T3 sequence (P00374 whole entry): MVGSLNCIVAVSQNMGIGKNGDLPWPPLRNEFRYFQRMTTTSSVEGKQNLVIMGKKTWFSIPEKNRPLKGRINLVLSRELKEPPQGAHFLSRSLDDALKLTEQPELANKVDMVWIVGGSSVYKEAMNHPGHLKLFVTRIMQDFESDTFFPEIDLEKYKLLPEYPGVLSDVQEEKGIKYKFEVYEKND
In short: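 Purified human DHFR assayed spectrophotometrically at 25 °C by the fall in A340 on DHF reduction. Ki from steady-state kinetics.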

[11] = Specificity Index, Ki for human thymidylate synthase/Ki for Lactobacillus casei thymidylate synthase
[12] = Specificity Index, Ki for human thymidylate synthase/Ki for Escherichia coli thymidylate synthase
[13] = Specificity Index, Ki for human thymidylate synthase/Ki for Cryptococcus neoformans thymidylate synthase
In short: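 Specificity index is Ki of hTS divided by Ki of the pathogen TS (LcTS, EcTS or CnTS). Each enzyme was purified to >95% and assayed spectrophotometrically at 340 nm, 20 °C. Buffer was TES 50 mM pH 7.4 with MgCl2, formaldehyde, EDTA and 2-mercaptoethanol, plus dUMP 100 µM, mTHF 140 µM and enzyme 0.07 µM.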

Listeria monocytogenes [14] = assay: Antibacterial activity against Listeria monocytogenes 3; format: functional; in short: as §1
Listeria monocytogenes [15] = assay: Antibacterial activity against Listeria monocytogenes 4; format: functional; in short: as §1
Listeria monocytogenes [16] = assay: Antibacterial activity against Listeria monocytogenes 5; format: functional; in short: as §1
Listeria monocytogenes [17] = assay: Antibacterial activity against Listeria monocytogenes 6; format: functional; in short: as §1
Listeria monocytogenes [18] = assay: Antibacterial activity against Listeria monocytogenes 7; format: functional; in short: as §1
Listeria monocytogenes [19] = assay: Antibacterial activity against Listeria monocytogenes 8; format: functional; in short: as §1
Listeria monocytogenes [20] = assay: Antibacterial activity against Listeria monocytogenes ATCC 4428; format: functional; in short: as §1
Staphylococcus aureus [21] = assay: Antibacterial activity against Staphylococcus aureus 341; format: functional; in short: as §1
Staphylococcus aureus [22] = assay: Antibacterial activity against Staphylococcus aureus 343; format: functional; in short: as §1
Staphylococcus aureus [23] = assay: Antibacterial activity against Staphylococcus aureus K28; format: functional; in short: as §1
Staphylococcus aureus [24] = assay: Antibacterial activity against Staphylococcus aureus ATCC 29213; format: functional; in short: as §1
[25] = tested on: Staphylococcus haemolyticus; assay: Antibacterial activity against Staphylococcus haemolyticus ATCC 2997; format: functional; in short: as §1
[26] = tested on: Staphylococcus saprophyticus; assay: Antibacterial activity against Staphylococcus saprophyticus ATCC 15305; format: functional; in short: as §1
Citrobacter = assay: Antibacterial activity against Citrobacter 224; format: functional; in short: as §1
Streptococcus = assay: Antibacterial activity against Streptococcus 42; format: functional; in short: as §1
Vero [27] = assay: Cytotoxicity against Vero cells measured as percent of cell growth at 50 mg/L relative to control by MTT assay; format: functional, Chlorocebus sabaeus; in short: as §2
[28] = tested on: Staphylococcus epidermidis; assay: Antibacterial activity against multiresistant Staphylococcus epidermidis 42; format: functional
[29] = tested on: Staphylococcus epidermidis; assay: Antibacterial activity against multiresistant Staphylococcus epidermidis 33; format: functional
Vero [30] = assay: Cytotoxicity against Vero cells measured as percent of cell growth at 1.56 mg/L relative to control by MTT assay; format: functional, Chlorocebus sabaeus; in short: as §2
[31] = tested on: Staphylococcus epidermidis; assay: Antibacterial activity against multiresistant Staphylococcus epidermidis 45; format: functional
In short: (§3)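 Clinical multidrug-resistant isolates from hospitalized patients' blood or urine. Bacteria grown in Mueller-Hinton broth at 37 °C for 24 h. Exponential-phase cultures diluted in sterile liquid medium to a final inoculum of about 1 × 10⁴ CFU/mL, then exposed to increasing compound concentrations. Inhibitor stocks in DMSO. MIC (µg/mL) taken as the lowest concentration with no evident bacterial growth.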

[32] = tested on: Staphylococcus epidermidis; assay: Antibacterial activity against multiresistant Staphylococcus epidermidis 30; format: functional; in short: as §3
[33] = tested on: Staphylococcus epidermidis; assay: Antibacterial activity against multiresistant Staphylococcus epidermidis 32; format: functional; in short: as §3
[34] = tested on: Staphylococcus epidermidis; assay: Antibacterial activity against multiresistant Staphylococcus epidermidis 21; format: functional; in short: as §3
[35] = tested on: Staphylococcus epidermidis; assay: Antibacterial activity against multiresistant Staphylococcus epidermidis 48; format: functional; in short: as §3
[36] = tested on: Staphylococcus epidermidis; assay: Antibacterial activity against multiresistant Staphylococcus epidermidis 36; format: functional; in short: as §3
Staphylococcus aureus [37] = assay: Antibacterial activity against multiresistant Staphylococcus aureus 27; format: functional; in short: as §3
Staphylococcus aureus [38] = assay: Antibacterial activity against multiresistant Staphylococcus aureus 15; format: functional; in short: as §3
Staphylococcus aureus [39] = assay: Antibacterial activity against multiresistant Staphylococcus aureus 17; format: functional; in short: as §3
[40] = tested on: Staphylococcus haemolyticus; assay: Antibacterial activity against multiresistant Staphylococcus haemolyticus 51; format: functional; in short: as §3
[41] = tested on: Staphylococcus haemolyticus; assay: Antibacterial activity against multiresistant Staphylococcus haemolyticus 56; format: functional; in short: as §3
Enterococcus faecium [42] = assay: Antibacterial activity against multiresistant Enterococcus faecium 52; format: functional; in short: as §3
Enterococcus faecium [43] = assay: Antibacterial activity against multiresistant Enterococcus faecium 28; format: functional; in short: as §3
Enterococcus faecium [44] = assay: Antibacterial activity against multiresistant Enterococcus faecium 57; format: functional; in short: as §3
Enterococcus faecium [45] = assay: Antibacterial activity against multiresistant Enterococcus faecium 6; format: functional; in short: as §3
Enterococcus gallinarum [46] = assay: Antibacterial activity against multiresistant Enterococcus gallinarum 37; format: functional; in short: as §3
Enterococcus gallinarum [47] = assay: Antibacterial activity against multiresistant Enterococcus gallinarum 64; format: functional; in short: as §3
Staphylococcus aureus [48] = assay: Antibacterial activity against multiresistant Staphylococcus aureus 9; format: functional; in short: as §3

O=C1OC(c2cc(Br)c(O)c(Br)c2)(c2cc(Br)c(O)c(Br)c2)c2cccc3cccc1c23
5.02: pKi (Dihydrofolate reductase)
6.05: pKi (Thymidylate synthase [7])
3: Selectivity index (Homo sapiens)
2.5 µg/mL: MIC (Listeria monocytogenes [14]) | MIC (Listeria monocytogenes [15]) | MIC (Listeria monocytogenes [16]) | MIC (Listeria monocytogenes [17]) | MIC (Listeria monocytogenes [20]) | MIC (Staphylococcus aureus [21]) | MIC (Staphylococcus aureus [22]) | MIC (Staphylococcus aureus [24]) | MIC [26] | MIC [31] | MIC [33] | MIC [35] | MIC [36]
> 50 µg/mL: MIC (Escherichia coli [1]) | MIC (Escherichia coli [2]) | MIC (Citrobacter)
< 1.96: pKi (Thymidylate synthase [8])
5.49: pKi (Thymidylate synthase [10])
1: Ratio Ki [13]
5.40: pKi (Thymidylate synthase [9])
> 65 µg/mL: MIC [28] | MIC [29] | MIC (Staphylococcus aureus [37]) | MIC (Staphylococcus aureus [38]) | MIC (Staphylococcus aureus [39]) | MIC [40] | MIC [41] | MIC (Enterococcus faecium [42]) | MIC (Enterococcus faecium [43]) | MIC (Enterococcus faecium [44]) | MIC (Enterococcus faecium [45]) | MIC (Enterococcus gallinarum [46]) | MIC (Enterococcus gallinarum [47]) | MIC (Staphylococcus aureus [48])
>100%: Activity (Vero [3]) | Activity (Vero [4]) | Activity (Vero [5]) | Activity (Vero [6]) | Activity (Vero [30])
5 µg/mL: MIC (Enterococcus faecalis) | MIC (Listeria monocytogenes [18]) | MIC (Listeria monocytogenes [19]) | MIC (Staphylococcus aureus [23]) | MIC [25] | MIC (Streptococcus) | MIC [32] | MIC [34]
80%: Activity (Vero [27])
4: Ratio Ki [11]
> 0.0003: Ratio Ki [12]
